Structures can show the parent of a compound that is named as a salt. Where two headings read alike, the source gives them in different places.
How the values were obtained:
[1] = Host cell number in the same well of the amastigote image-based assay; parameters: species or system mouse; settings: mouse, 3T3 host cells infected with T. cruzi
[2] = system: 3T3 host cells; test: as above; parameters: species or system mouse; settings: for SI (3T3): 3T3 IC50 or highest dose tested / amastigote IC50
[3] = system: HEK293 cells; test: HEK293 viability assay; type: cell-based, human; settings: for IC50: read-out: IC50 HEK293 (μM ± SD); for Selectivity (SI) of T. cruzi amastigotes to HEK293 cells: based on solid samples
[4] = system: 3T3 cells; test: Activity against sub-confluent 3T3 cells; type: cell-based, mouse; settings: at 73 μM, seeding density of 1000 cells per well
In short: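 3T3 cells seeded at 1000 to 62 cells/well in collagen-coated 384-well plates and grown 48 h. Wells were washed twice and refilled with growth medium. A test-compound dose series was added in duplicate per density, with 30 μM puromycin (positive) and 0.37% DMSO (negative) controls. After a further 48 h, 70 μM final resazurin was added. […] Averaged over duplicate experiments.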

[5] = system: T. cruzi amastigotes; test: Residual amastigotes following compound treatment, 48 and 72 h image-based assay; type: cell-based, Trypanosoma cruzi Tulahuen strain; settings: for Emax at 18 µM / IC50: Trypanosoma cruzi; for Emax at 18 µM: read-out: % of infections removed at Emax concentration; for IC50: read-out: IC50 value against T. cruzi amastigotes
In short: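 3T3 fibroblasts seeded at 1 × 10³ cells/well in collagen-coated 384-well plates, then infected with T. cruzi trypomastigotes. Free parasites were washed off with PBS after 24 h. Test compound was given as a dose series, pre-diluted 1:21 in water, for 48 or 72 h. Cells were fixed in 4% paraformaldehyde and stained with Hoechst in 0.1% Triton X-100. Residual intracellular spots at the Emax concentration were scored, including by eye.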

[6] = system: Trypanosoma cruzi amastigotes; test: Image-based T. cruzi amastigote assay in 3T3 fibroblasts, 48 h compound exposure; type: cell-based, Trypanosoma cruzi Tulahuen strain; settings: Fibroblast
[7] = system: T. cruzi trypomastigotes; test: Trypomastigote viability assay; type: cell-based, Trypanosoma cruzi Tulahuen strain; settings: for activity against the trypomastigote: Malaria Box retest; for IC50: read-out: IC50 T. cruzi Trypomastigote (μM ± SD)
[8] = system: Tulahuen strain parasites in U2OS cells; settings: 96 h treatment, high concentrations; ref Moraes et al., 2014; cited from earlier work
[9] = system: Y strain infection; settings: ref Moraes et al., 2014, cited from earlier work
[10] = read-out: T. cruzi amastigote IC50 (μM ± SD), Malaria Box sample stored in 100% DMSO, two independent experiments
[11] = read-out: 3T3 % activity highest dose, at 9.2 μM, DMSO sample
[12] = solid sample, 48 h, 2 independent experiments
[13] = Trypanosoma cruzi, read-out: T. cruzi Trypomastigote % activity at highest dose
[14] = read-out: IC50 value against T. cruzi amastigotes, Malaria Box primary screening

In the case of `CC[C@@]1(O)C(=O)OCc2c1cc1n(c2=O)Cc2cc3ccccc3nc2-1` [Camptothecin, camptothecin], the cytotoxicity at 48 h, 5 µM [1] is reported as 38%, the cytotoxicity at 48 h, 16.8 µM [1] is reported as 44% and the “SI (3T3)” value ([2]; library DMSO stock) is reported as >49.41. The “SI (3T3)” value ([2]; solid sample) was >55.56.

With `Cc1cc(C2CCCCC2)n(O)c(=O)c1` [Ciclopirox Olamine, ciclopirox olamine] the cytotoxicity at 48 h, 136.5 µM [1] was 42%, the “SI (3T3)” value ([2]; library DMSO stock) was >3.54 and the “SI (3T3)” value ([2]; solid sample) was > 35.0. The activity at 19 µM ([2]; Mus musculus, read-out: Host % activity at highest dose) was 53%, the IC50 ([3]; Homo sapiens, HEK293, 48 h) was 1.4 ± 1.07 µM and the “Selectivity index (SI) to HEK293 cells” value ([3]; Table 2 footnote a, solid sample) was 0.36. The “activity against 3T3 cells” value [4] was 38%.

With `Clc1ccccc1C(c1ccccc1)(c1ccccc1)n1ccnc1` [Clotrimrazole HCl, clotrimazole, reference compound] the “residual amastigotes at the Emax concentration” value ([5]; 48 h incubation, 0.92 µM in Figure S3) was “amastigotes that appeared to remain”.

In the case of `CCOc1cccc2sc(N(Cc3cccnc3)C(=O)C3CCCCC3)nc12` [MMV001230], the “SI (3T3)” value ([2]; based on solid samples) is reported as > 87.26 and the “Selectivity (SI) of T. cruzi amastigotes to HEK293 cells” value (“Selectivity (SI)” below) [3] is reported as > 94.52.

In the case of `COc1ccc2sc(N(Cc3cccnc3)C(=O)c3ccc(C#N)cc3)nc2c1` [MMV001239, 4-cyano-N-(5-methoxy-1,3-benzothiazol-2-yl)-N-(pyridin-3-ylmethyl)benzamide], the IC50 [6, 10] is reported as 0.86 ± 0.006 µM, the “cytotoxicity against 3T3 cells” value [2] is reported as “no cytotoxicity detected” and the “SI (3T3)” value ([2]; based on solid samples) is reported as > 20.65. For the same compound, the “activity / cytotoxicity against HEK293 cells” value [3] was “no cytotoxicity detected”, the “Selectivity (SI)” value [3] was > 22.37 and the “% of infections removed at Emax concentration” value ([5]; 18 μM, 48 h incubation) was “Ninety”. The Emax at 18 µM ([5]; 48 h) was 90%.

For `COc1ccc(C)c2sc(N(Cc3cccnc3)C(=O)c3ccc(C#N)cc3)nc12` [MMV001241], the “SI (3T3)” value ([2]; based on solid samples) was > 31.59, the “HEK293 % activity at highest dose” value ([3]; at 79.4 μM, solid sample) was 44% at 79.4 μM and the “Selectivity (SI)” value [3] was > 34.22.

In the case of `O=C(Nc1nc(-c2ccccn2)cs1)c1ccccc1Br` [MMV665909], the cytotoxicity [2, 11] is reported as 35%, the cytotoxicity ([2]; read-out: 3T3 % activity highest dose, at 73.3 μM, solid sample) is reported as 44% and the “activity against the trypomastigote” value [7] is reported as “active against the trypomastigote life cycle form”. The IC50 ([7]; Malaria Box DMSO sample) was 1.08 ± 0.01 µM, the IC50 ([7]; Malaria Box solid sample) was 1.05 ± 0.13 µM and the IC50 [3, 12] was 1.97 ± 0.65 µM.

For `COc1ccccc1N1CCN(C(CNS(=O)(=O)c2ccc(Cl)cc2)c2cccnc2)CC1` (stereo not drawn) [MMV665914, 4-chloro-N-(2-(4-(2-methoxyphenyl)piperazin-1-yl)-2-(pyridin-3yl)ethyl) benzene sulfonamide], the “SI (3T3)” value ([2]; based on solid samples) was > 42.37, the cytotoxicity [2, 11] was 25% and the “Selectivity (SI)” value [3] was > 45.90. The “% of infections removed at Emax concentration” value ([5]; 18 μM, 48 h incubation) was 97% and the “% of parasites removed at Emax concentration” value ([5]; 18 μM, 72 h incubation) was 99%.

With `Cc1[nH]c2ccccc2c(=O)c1CC=C(Cl)Cl` [MMV665994, 3-(3,3-Dichloro-2-propen-1-yl)-2-methyl-4(1H)-quinolinone] the IC50 [6, 10] was 0.66 ± 0.7 µM, the “SI (3T3)” value ([2]; based on solid samples) was > 59.59 and the inhibition at 87 µM [7, 13] was 52%. The “Selectivity (SI)” value [3] was > 64.55 and the Emax at 18 µM ([5]; 48 h) was 97%.

With `O=C(NC(c1ccccc1)c1ccc2cccnc2c1O)c1ccccc1` (stereo not drawn) [MMV666080] the “SI (3T3)” value ([2]; based on solid samples) was > 25.77, the cytotoxicity [2, 11] was 40% and the cytotoxicity ([2]; read-out: 3T3 % activity highest dose, at 36.6 μM, solid sample) was 34%. The “activity against the trypomastigote” value [7] was “active against the trypomastigote life cycle form”, the IC50 ([7]; Malaria Box DMSO sample) was 0.9 ± 0.06 µM and the IC50 ([7]; Malaria Box solid sample) was 0.52 ± 0.04 µM. For the same compound, the “activity / cytotoxicity against HEK293 cells” value [3] was “active against HEK293 cells” and the IC50 [3, 12] was 2.88 ± 0.9 µM.

For `CC1CS(=O)(=O)CCN1/N=C/c1ccc([N+](=O)[O-])o1` (stereo not drawn) [Nifurtimox, nifurtimox], the IC50 [6, 14] was 0.764 µM, the IC50 [6, 10] was 0.59 ± 0.1 µM and the cytotoxicity at 48 h, 153.1 µM [1] was 32%. The “SI (3T3)” value ([2]; based on solid samples) was > 231.8, the “SI (3T3)” value ([2]; solid sample) was >157.41 and the “activity against host cells” value ([2]; Malaria Box primary screening) was “no corresponding activity against host cells”. The “Selectivity (SI)” value [3] was > 251.1.

For `COc1ccc(C[C@H](N)C(=O)N[C@H]2[C@@H](O)[C@H](n3cnc4c(N(C)C)ncnc43)O[C@@H]2CO)cc1` [Puromycin, puromycin], the IC50 [6, 14] was 2.35 µM, the IC50 [6, 10] was 2.54 ± 0.13 µM and the “SI (3T3)” value ([2]; based on solid samples) was 1.48. For the same compound, the “SI (3T3)” value ([2]; library DMSO stock) was 0.97, the “SI (3T3)” value ([2]; solid sample) was 1.75 and the IC50 ([2]; Mus musculus, read-out: Host IC50 ± stdev, 3T3, run of library DMSO retest) was 3040 ± 520 nM. For the same compound, the IC50 ([2]; Mus musculus, read-out: Host IC50 ± stdev, 3T3, run of solid sample retest) was 2760 ± 690 nM, the IC50 ([3]; Homo sapiens, HEK293, 48 h) was 0.28 ± 0.04 µM and the “Selectivity (SI)” value [3] was 0.12.

`CN(C)c1ccc(Nc2c3ccccc3nc3ccccc23)cc1` [STL088556, N′-(acridin-9-yl)-N,N-dimethylbenzene-1,4-diamine] gave an activity at 73 µM ([6]; read-out: T. cruzi amastigote % activity) of 62%, an IC50 [6, 10] of 2.37 ± 1.51 µM and a cytotoxicity at 48 h, 9.2 µM [1] of 30%. It also gave a cytotoxicity at 48 h, 73.3 µM [1] of 62%, an inhibition at 10.9 µM [7, 13] of 65% and an activity at 79.4 µM ([3]; Homo sapiens, HEK293, read-out: HEK293 % activity at highest dose) of 115%.

With `COc1c(C)c2c(c(O)c1C/C=C(\C)CCC(=O)[O-])C(=O)OC2.[Na+]` [Sodium Mycophenolate, sodium mycophenolate] the “SI (3T3)” value ([2]; library DMSO stock) was >19.11 and the cytotoxicity ([2]; read-out: Host % activity at highest dose, 3T3, at 17.2 μM, library DMSO stock) was 30%.

With `CC[C@@H]([C@H](C)O)n1ncn(-c2ccc(N3CCN(c4ccc(OC[C@@H]5CO[C@@](Cn6cncn6)(c6ccc(F)cc6F)C5)cc4)CC3)cc2)c1=O` [posaconazole, reference compound] the “residual amastigotes at the Emax concentration” value ([5]; Emax of 50 nM, 48 and 72 h (Figure S5)) was “presence of a small number of amastigotes could be seen”, the IC50 ([5]; 48 h) was 6 ± 0.6 nM and the IC50 ([5]; 72 h) was 4.9 ± 3.6 nM. The “parasites reduced by” value [8] was 93%, the “reduction of Y strain infection” value ([9]; 72 h exposure) was 84% and the “reduction of Y strain infection” value ([9]; exposure to 80 nM for 48 h) was “approximately 60%”.

Reference: paper PMC4847003 (International Journal for Parasitology: Drugs and Drug …, 2015)
